Viability and CC50 data for 80 compounds are collected here from PubChem BioAssay AID602414 (Southern Research Specialized Biocontainment Screening …, 2012).

What is called viability is a read-out of living cells in per cent, often relative to untreated cells. For orientation: CC50 means the concentration that lowers cell viability or growth by half.

“And” between values parts separate entries of the source, which are not always exact repeats. Identical values can stand only once. The source made the active and inactive calls.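 Rule for the calls: active = viability under 80% at some tested dose in each replicate, a sign of cell toxicity; inconclusive = meets the active limit in only one replicate; inactive = the rest.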

System in the first experiment: not listed separately
Nature of the experiment: 5637 bladder carcinoma cell viability loss – set 5, cytotoxicity control for bacterial capsule biogenesis inhibitor project, dose response (AID 602414). The note with it: Bladder 5637 cells viability, CellTiter-Glo, 72 h; at 150 µM (top of the series). Put shortly: (§1)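 Material – bladder carcinoma 5637 cells · Times – 72 h exposure · Signal – CellTiter-Glo luminescence · Measure – percent viability versus mean cell-only control, CC50 from curve fit · Controls – Hyamine positive control, untreated cell control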
A general note: In ATP-based viability assays light output follows the ATP content of the culture.
Turning to `O=C(Nc1nc2ccc(Br)cc2s1)c1cc(Br)c(Br)s1`, the viability is 110% (inactive).

The experiment is the same for the next values; noted with them: Bladder 5637 cells viability, CellTiter-Glo, 72 h; at 300 µM (top of the series).
On to `O=C(Nc1ccc2ncsc2c1)c1ccncc1`, for which the viability was 119% (inactive).

In a further experiment the test system is Bladder 5637 cells viability, CellTiter-Glo, 72 h. Described as above.
Conditions: not given
The essentials:
as §1
In the case of `CC(C)(C)c1ccc(-c2cc(NC(=O)c3c(F)cccc3F)c(C(=O)O)s2)cc1`, the CC50 was 35.1 µM.

For `CCOc1ccc2nc(NC(=O)c3ccc(Br)s3)sc2c1`, the CC50 was 91.2 µM.

For `CCOc1ccc(-c2cc(NC(=O)c3ccc(Br)s3)c(C(=O)O)s2)cc1`, the CC50 is 49.7 µM.

Regarding `CCOc1ccc(-c2cc(NC(=O)c3c(F)cccc3F)c(C(=O)O)s2)cc1`, the CC50 is 42.1 µM and 51.6 µM.

In the case of `CCCOc1ccc(-c2cc(NC(=O)c3c(F)cc(F)cc3F)c(C(=O)O)s2)cc1`, the CC50 was 85.6 µM.

As for `COc1ccc(-c2cc(NC(=O)c3cc4ccccc4o3)c(C(=O)O)s2)cc1`, the CC50 was 284 µM.

Take `CC(C)(C)c1ccc(-c2cc(NC(=O)c3cccc(F)c3)c(C(=O)O)s2)cc1`: the CC50 is 21.1 µM.

For `CCOc1ccc(-c2cc(NC(=O)c3ccc(OC)c(OC)c3)c(C(=O)O)s2)cc1`, the CC50 is 61.8 µM.

Regarding `O=S(=O)(Nc1nc2ccc(F)cc2s1)c1ccc(Br)s1`, the CC50 was 135 µM.

As to `O=C(Nc1cc(-c2ccc(C(F)(F)F)cc2)sc1C(=O)O)c1ccc(Br)s1`, the CC50 was 38.5 µM.

Regarding `CCCc1ccc(-c2cc(NC(=O)c3ccc(Br)o3)c(C(=O)O)s2)cc1`, the CC50 is 46.4 µM.

For `CC(C)c1ccc(-c2cc(NC(=O)c3c(F)cccc3F)c(C(=O)O)s2)cc1`, the CC50 was 32.4 µM.

Take `O=C(Nc1cc(-c2ccc(C(F)(F)F)cc2)sc1C(=O)O)c1cc2ccccc2o1`: the CC50 was 72.1 µM.

On to `CCOc1ccc(-c2cc(NC(=O)c3c(F)cccc3C(F)(F)F)c(C(=O)O)s2)cc1`, for which the CC50 was 62 µM.

Turning to `O=C(Nc1cc(-c2ccc(OCCCC(F)(F)F)cc2)sc1C(=O)O)c1ccc(Br)o1`, the CC50 was 38.7 µM.

Turning to `COc1ccc2nc(NC(=O)c3cccs3)sc2c1`, the CC50 is 29.3 µM.

`O=C(Nc1ccnc(Cl)c1)c1ccc2ncsc2c1`: the CC50 is 38.8 µM.

As for `O=C(Nc1cc(-c2ccc(OCCC(F)(F)F)cc2)sc1C(=O)O)c1ccc(Br)o1`, the CC50 was 41.7 µM.

Take `O=C(Nc1cc(-c2ccc(OC(F)(F)F)cc2)sc1C(=O)O)c1ccc(Br)o1`: the CC50 was 33.6 µM.

For `COc1ccc2nc(NC(=O)c3ccco3)sc2c1`, the half-maximal cytotoxic concentration (CC50) is 66.7 µM.

For the compound `Cc1ccc(-c2cc(NS(=O)(=O)c3ccc(Br)s3)cs2)cc1`, the CC50 is 94 µM.

With `O=C(Nc1cc(-c2ccccc2)sc1C(=O)O)c1ccc(Br)o1`, the CC50 was 53.3 µM.

On to `Cc1ccc(-c2cc(NC(=O)c3ccc(Br)o3)c(C(=O)O)s2)cc1`, for which the CC50 is 50.7 µM.

On to `O=C(Nc1ccnc(Br)c1)c1ccc2ncsc2c1`, for which the CC50 is 136 µM.

With `O=C(O)c1sc(-c2ccc(OCCCC(F)(F)F)cc2)cc1NC(=O)c1c(F)cccc1F`, the CC50 is 241 µM.

With `COc1cccc2sc(NC(=O)c3ccc(Br)s3)nc12`, the CC50 is 24.4 µM.

As to `CCCCOc1ccc(-c2cc(NC(=O)c3cc(Br)c(Br)o3)c(C(=O)O)s2)cc1`, the CC50 was 31.7 µM.

On to `CCOc1ccc(-c2cc(NC(=O)c3ccc(Br)o3)c(C(=O)O)s2)cc1`, for which the CC50 is 58.4 µM.

Consider `O=C(Nc1cc(-c2ccc(OCC(F)(F)F)cc2)sc1C(=O)O)c1ccc(Br)o1`, for which the CC50 is 50 µM.

Regarding `O=C(Nc1cc(-c2ccccc2)sc1C(=O)O)c1cccs1`, the CC50 is 34.7 µM.

Consider `CC(C)(C)c1ccc(-c2cc(NC(=O)c3ccc(Br)s3)c(C(=O)O)s2)cc1`, for which the CC50 was 20.5 µM.

On to `O=C(Nc1cc(-c2ccc(OC(F)(F)F)cc2)sc1C(=O)O)c1cc2ccccc2o1`, for which the CC50 was 40.6 µM.

For `CCCCOc1ccc(-c2cc(NC(=O)c3ccc(Br)o3)c(C(=O)O)s2)cc1`, the CC50 was 43.4 µM.

Take `O=C(ONc1ccc(N=NC(=O)c2ccccc2O)cc1)c1ccccc1`: the CC50 was 12.8 µM.

Turning to `CCCc1ccc(-c2cc(NC(=O)c3c(F)cc(F)cc3F)c(C(=O)O)s2)cc1`, the CC50 was 69.9 µM.

On to `Cc1ccc(-c2cc(NC(=O)c3ccc(Br)s3)c(C(=O)O)s2)cc1`, for which the CC50 is 66 µM.

As to `O=C(Nc1cc(-c2ccccc2)sc1C(=O)O)c1cccc(Cl)c1`, the CC50 is 35 µM.

With `COc1ccc(-c2cc(NC(=O)c3ccc(Br)o3)c(C(=O)O)s2)cc1`, the CC50 is 50.5 µM.

`O=C(Nc1cc(-c2ccc(OC(F)(F)F)cc2)sc1C(=O)O)c1cccc(F)c1`: the CC50 is 52.1 µM.

Regarding `CC(C)c1ccc(-c2cc(NC(=O)c3ccc(Br)s3)c(C(=O)O)s2)cc1`, the CC50 is 33.1 µM.

Consider `CCOc1ccc(-c2cc(NC(=O)c3cccc(F)c3)c(C(=O)O)s2)cc1`, for which the CC50 is 55.6 µM.

`Cc1ccc(-c2cc(NC(=O)c3c(F)cccc3F)c(C(=O)O)s2)cc1`: the CC50 was 57.3 µM.

On to `O=C(Nc1cc(-c2ccc(C(F)(F)F)cc2)sc1C(=O)O)c1ccc(Br)o1`, for which the CC50 is 47.5 µM.

Turning to `COc1cccc2sc(NCc3ccc(Br)s3)nc12`, the CC50 was 165 µM.

Turning to `CN(C(=O)c1ccc2ncsc2c1)c1ccccc1`, the CC50 is 267 µM.

`[N-]=[N+]=NCCOc1ccc(-c2cc(NC(=O)c3c(F)cccc3F)c(C(=O)O)s2)cc1`: the CC50 was 273 µM.

For the compound `O=C(O)c1sc(-c2ccc(OCCC(F)(F)F)cc2)cc1NC(=O)c1c(F)cccc1F`, the CC50 was 68.4 µM.

For `O=C(Nc1ccnc(F)c1)c1ccc2ncsc2c1`, the CC50 is 119 µM.

Take `O=C(O)c1sc(-c2ccc(OCC(F)(F)F)cc2)cc1NC(=O)c1c(F)cc(F)cc1F`: the CC50 is 161 µM.

On to `O=C(O)c1sc(-c2ccc(C(F)(F)F)cc2)cc1NC(=O)c1c(F)cccc1F`, for which the CC50 is 44.8 µM.

Regarding `COc1ccc(-c2cc(NC(=O)c3cccc(F)c3)c(C(=O)O)s2)cc1`, the CC50 is 44.8 µM.

On to `O=C(O)c1sc(-c2ccc(OCC(F)(F)F)cc2)cc1NC(=O)c1c(F)cccc1F`, for which the CC50 was 75.2 µM.

As to `CCOc1ccc(-c2cc(NC(=O)c3cc4ccccc4o3)c(C(=O)O)s2)cc1`, the CC50 was 193 µM.

For the compound `O=C(Nc1cc(-c2ccc(C(F)(F)F)cc2)sc1C(=O)O)c1cccc(F)c1`, the CC50 is 35.1 µM.

Turning to `CCCCOc1ccc(-c2cc(NC(=O)c3c(F)cccc3F)c(C(=O)O)s2)cc1`, the CC50 was 42.6 µM.

`Cc1ccc(-c2cc(NC(=O)c3cccc(F)c3)c(C(=O)O)s2)cc1`: the CC50 is 43.9 µM.

With `CCCc1ccc(-c2cc(NC(=O)c3c(F)cccc3F)c(C(=O)O)s2)cc1`, the CC50 was 54.9 µM.

Consider `CCCCOc1ccc(-c2cc(NC(=O)c3c(F)cc(F)cc3F)c(C(=O)O)s2)cc1`, for which the CC50 is 56.2 µM.

In the case of `CCOc1ccc(-c2cc(NC(=O)c3cccc(Cl)c3)c(C(=O)O)s2)cc1`, the CC50 was 43.6 µM.

On to `CC(C)c1ccc(-c2cc(NC(=O)c3ccc(Br)o3)c(C(=O)O)s2)cc1`, for which the half-maximal cytotoxic concentration (CC50) was 50.4 µM.

Turning to `O=C(Nc1ncccc1O)c1ccc2ncsc2c1`, the CC50 is 159 µM.

For `CC(C)(C)c1ccc(-c2cc(NC(=O)c3cc4ccccc4o3)c(C(=O)O)s2)cc1`, the 50% cytotoxic concentration (CC50) was 34.5 µM.

For the compound `O=C(Nc1ccncc1)c1ccc2ncsc2c1`, the CC50 was 178 µM and 244 µM.

For the compound `O=C(O)c1sc(-c2ccc(OC(F)(F)F)cc2)cc1NC(=O)c1c(F)cccc1F`, the CC50 is 51 µM.

In the case of `O=C(O)c1sc(-c2ccc(OCCCC(F)(F)F)cc2)cc1NC(=O)c1c(F)cc(F)cc1F`, the CC50 is 54.7 µM.

As for `COc1ccc(-c2cc(NC(=O)c3c(F)cccc3F)c(C(=O)O)s2)cc1`, the CC50 was 53.3 µM.

As to `Cc1ccc(-c2cc(NC(=O)c3cc4ccccc4o3)c(C(=O)O)s2)cc1`, the CC50 was 94.6 µM.

`O=C(Nc1cc(-c2ccc(OCCCC(F)(F)F)cc2)sc1C(=O)O)c1cc(Br)c(Br)o1`: the half-maximal cytotoxic concentration (CC50) was 26.6 µM and 251 µM.

For `O=C(Nc1ccncc1F)c1ccc2ncsc2c1`, the CC50 was 229 µM.

For the compound `CCCc1ccc(-c2cc(NC(=O)c3cc(Br)c(Br)o3)c(C(=O)O)s2)cc1`, the CC50 was 41 µM.

`O=S(=O)(Nc1nc2ccc(OC(F)(F)F)cc2s1)c1ccc(Br)s1`: the CC50 is 65.9 µM.

Turning to `CC(C)c1ccc(-c2cc(NC(=O)c3cc4ccccc4o3)c(C(=O)O)s2)cc1`, the CC50 was 47.2 µM.

In the case of `O=C(Nc1cc(-c2ccccc2)sc1C(=O)O)c1ccc2c(c1)OCCO2`, the CC50 was 121 µM.

`CCOc1ccc(-c2cc(NC(=O)c3c(F)cc(F)cc3F)c(C(=O)O)s2)cc1`: the CC50 was 76.6 µM.

`O=C(O)c1sc(-c2ccc(C(F)(F)F)cc2)cc1NS(=O)(=O)c1ccc(Br)s1`: the cytotoxic concentration (CC50) is 45.2 µM.

In the case of `O=C(O)c1sc(-c2ccc(OCCC(F)(F)F)cc2)cc1NC(=O)c1c(F)cc(F)cc1F`, the CC50 is 63.6 µM.

For `CC(C)c1ccc(-c2cc(NC(=O)c3cccc(F)c3)c(C(=O)O)s2)cc1`, the CC50 was 37.5 µM.

In the case of `O=C(NCc1cc([N+](=O)[O-])ccc1O)c1cccnc1Sc1ccccc1Cl`, the CC50 is 51.9 µM.
